Experimental data from ChEMBL document CHEMBL5712071, “BET bromodomain protein inhibition is a therapeutic option for medulloblastoma” (Oncotarget, 2013).
The source made the active and inactive calls. The calls are words filed in the database; no cut-off is given here.

How the values were obtained:
D341 cell line [1] = experiment: Anti-proliferative activity against human D341 cells assessed as reduction in cell viability incubated for 48 hrs by MTT assay; assay type: functional, cell-based; settings: D341, 48 h
Procedure, shortened: (§1)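 Cells seeded in triplicate at 2 × 10^3 per well and allowed to adhere for 24h. JQ1 was given as serial dilutions in full medium, 1nM-6µM, from a 10 mM DMSO stock. Viability was read by MTT at each time point and IC50 derived from dose-response curves. Culture media were RPMI 1640/10% FCS for HD-MB3 (plus 1% NEAA), ONS-76, Daoy and UW-228, and EMEM/10% FCS for D-283 and D-341.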

ONS-76 [2] = experiment: Anti-proliferative activity against human ONS-76 cells assessed as reduction in cell viability incubated for 48 hrs by MTT assay; assay type: functional, cell-based; settings: ONS-76, 48 h; procedure, shortened: as §1
ONS-76 [3] = experiment: Anti-proliferative activity against human ONS-76 cells assessed as reduction in cell viability incubated for 72 hrs by MTT assay; assay type: functional, cell-based; settings: ONS-76, 72 h; procedure, shortened: as §1
Daoy = experiment: Anti-proliferative activity against human Daoy cells assessed as reduction in cell viability incubated for 96 hrs by MTT assay; assay type: functional, cell-based; procedure, shortened: as §1
D283 Med [4] = experiment: Anti-proliferative activity against human D283 cells assessed as reduction in cell viability incubated for 72 hrs by MTT assay; assay type: functional, cell-based; procedure, shortened: as §1
D283 Med [5] = experiment: Anti-proliferative activity against human D283 cells assessed as reduction in cell viability incubated for 120 hrs by MTT assay; assay type: functional, cell-based; procedure, shortened: as §1
D341 cell line [6] = experiment: Induction of apoptosis in human D341 cells assessed as increase in population of cells in sub-G1 phase at 500 nM incubated for 72 hrs by ELISA; assay type: functional, cell-based
D341 cell line [7] = experiment: Induction of apoptosis in human D341 cells assessed as increase in population of cells in G1 phase at 500 nM incubated for 72 hrs by ELISA; assay type: functional, cell-based
ONS-76 [8] = experiment: Induction of apoptosis in human ONS-76 cells assessed as increase in population of cells in G1 phase at 500 nM incubated for 72 hrs by ELISA; assay type: functional, cell-based
D283 Med [9] = experiment: Induction of apoptosis in human D283 cells assessed as increase in population of cells in sub-G1 phase at 500 nM incubated for 72 hrs by flow cytometry; assay type: functional, cell-based
Procedure, shortened: (§2)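 Cells were cultured with 500 nM JQ1 or DMSO control, trypsinised and washed 3 times in PBS. DNA was stained with propidium iodide for 15 min and DNA content analysed by flow cytometry to give G1 and sub-G1 fractions.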

ONS-76 [10] = experiment: Induction of apoptosis in human ONS-76 cells assessed as increase in population of cells in sub-G1 phase at 500 nM incubated for 72 hrs by flow cytometry; assay type: functional, cell-based
Procedure, shortened: (§3)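 PI flow cytometry: cells seeded in triplicate, adhered 24h, then exposed to 500 nM JQ1 or DMSO control (methods give 48h culture, legend gives 72h). Harvested by trypsin, washed 3 times in PBS, stained with propidium iodide 15 min, DNA content read by flow cytometry. Sub-G1 fraction taken as apoptotic. Experiments repeated at least 3 times.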

HD-MB03 [11] = experiment: Induction of apoptosis in human HD-MB03 cells assessed as increase in population of cells in sub-G1 phase at 500 nM incubated for 72 hrs by flow cytometry; assay type: functional, cell-based; procedure, shortened: as §3
D283 Med [12] = experiment: Induction of apoptosis in human D283 cells assessed as increase in population of cells in G1 phase at 500 nM incubated for 72 hrs by flow cytometry; assay type: functional, cell-based; procedure, shortened: as §2
UW228 [13] = experiment: Induction of apoptosis in human UW228 cells assessed as increase in population of cells in G1 phase at 500 nM incubated for 72 hrs by flow cytometry; assay type: functional, cell-based
ONS-76 [14] = experiment: Induction of apoptosis in human ONS-76 cells assessed as increase in population of cells in G1 phase at 500 nM incubated for 72 hrs by flow cytometry; assay type: functional, cell-based
HD-MB03 [15] = experiment: Induction of apoptosis in human HD-MB03 cells assessed as increase in population of cells in G1 phase at 500 nM incubated for 72 hrs by flow cytometry; assay type: functional, cell-based; procedure, shortened: as §2
UW228 [16] = experiment: Induction of senescence in human UW228 cells assessed as increase in population of cells in G1 phase at 500 nM incubated for 72 hrs by fluorometric SA-beta-gal activity assay; assay type: functional, cell-based
Procedure, shortened: (§4)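 Senescence read as fluorometric SA-β-gal activity. Cells seeded 2 × 10^3 per well in triplicate and allowed 24h to adhere, then exposed to 500 nM JQ1 or DMSO control for 72h. Assayed per kit protocol. Experiments repeated at least 3 times.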

D283 Med [17] = experiment: Induction of senescence in human D283 cells assessed as increase in population of cells in G1 phase at 500 nM incubated for 72 hrs by fluorometric SA-beta-gal activity assay; assay type: functional, cell-based; procedure, shortened: as §4
HD-MB03 [18] = experiment: Antitumor activity against human HD-MB03 cells xenografted in female athymic (nu/nu) mouse assessed as delay in time required for tumor growth to an average of 1000 mm3 at 50 mg/kg, ip for 28 days relative to untreated control; assay type: functional; settings: time 28 day
Procedure, shortened: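 Female athymic nu/nu mice, 4 weeks old, received 2 × 10^7 HD-MB3 cells in Matrigel subcutaneously in the left flank. At 150–200 mm3 they were randomised, n=7 per group, to JQ1 50 mg/kg ip daily or vehicle for 28 days or until tumours exceeded 1000 mm3. Calipers were used, with volume = (breadth × length × height)/2. Time to 1000 mm3 was analysed by Kaplan-Meier.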

HD-MB03 [19] = experiment: Inhibition of BRD4 female athymic (nu/nu) mouse xenografted with human HD-MB03 cells as reduction in MYC mRNA expression in tumor at 50 mg/kg, ip administered at 0, 12, 24 and 36 hrs over 2-day course by RT-PCR analysis; assay type: functional, organism-based
Procedure, shortened: (§5)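 Same flank HD-MB3 xenografts in female nu/nu mice. Given 4 i.p. doses of JQ1 50 mg/kg (or DMSO) at 0, 12, 24 and 36h; tumours excised 4h after the last dose and snap-frozen. MYC measured by RT-PCR (mean ± S.D.) or western blot with β-actin loading control, 3 tumours per group.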

HD-MB03 [20] = experiment: Inhibition of BRD4 female athymic (nu/nu) mouse xenografted with human HD-MB03 cells as reduction in MYC protein expression in tumor at 50 mg/kg, ip administered at 0, 12, 24 and 36 hrs over 2-day course by Western blot analysis; assay type: functional, organism-based; procedure, shortened: as §5
HD-MB03 [21] = experiment: Induction of apoptosis in female athymic (nu/nu) mouse xenografted with human HD-MB03 cells as increase in expression of cleaved caspase 3 in tumor at 50 mg/kg, ip administered at 0, 12, 24 and 36 hrs over 2-day course by immunohistochemistry; assay type: functional, organism-based
Procedure, shortened: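 Nu/nu mice bearing subcutaneous HD-MB3 tumours received JQ1 50 mg/kg ip or DMSO at 0, 12, 24 and 36 h and were killed 4 h after the last dose, 3 tumours per group. Formalin-fixed 5µm sections underwent pH 6.0 antigen retrieval for 20 min at 100°C, then cleaved caspase 3 immunostaining (1:200) with quantification of positive cells.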

[22] = molecular target: Bromodomain-containing protein 4 (Homo sapiens) (UniProt O60885); settings: D341 cell line, dose 500.0 nM, time 24.0 hrs
[23] = molecular target: Bromodomain-containing protein 4 (Homo sapiens) (UniProt O60885); settings: D283 Med, dose 500.0 nM, time 24.0 hrs

Cc1sc2c(c1C)C(c1ccc(Cl)cc1)=N[C@@H](CC(=O)OC(C)(C)C)c1nnc(C)n1-2
IC50 (D341 cell line [1]): 924 nM | IC50 (ONS-76 [2]): 172 nM | IC50 (ONS-76 [3]): 87 nM | IC50 (Daoy): > 1000 nM | IC50 (D283 Med [4]): 477 nM | IC50 (D283 Med [5]): 316 nM | Activity (D341 cell line [6]): Active | Activity (D341 cell line [7]): Active | Activity (ONS-76 [8]): Active | Activity (D283 Med [9]): Active | Activity (ONS-76 [10]): Active | Activity (HD-MB03 [11]): Active | Activity (D283 Med [12]): Active | Activity (UW228 [13]): Active | Activity (ONS-76 [14]): Active | Activity (HD-MB03 [15]): Active | Activity (UW228 [16]): Active | Activity (D283 Med [17]): Active | Time (HD-MB03 [18]): 8 days | inhibition (HD-MB03 [19]): Active | inhibition (HD-MB03 [20]): Active | Activity (HD-MB03 [21]): Active | inhibition [22]: Active | inhibition [23]: Active
